Assay results reported in ChEMBL document CHEMBL1150836, “Bioactive constituents of the roots of Cynanchum atratum” (2001).
Converted amounts (≈) assume the structure as drawn.

Key:
RAW264.7 [1] = assay: Antiinflammatory activity in LPS-stimulated mouse RAW264.7 cells assessed as inhibition of TNFalpha formation at 30 uM pretreated 1 hr before LPS challenge measured after 24 hrs by enzyme immunoassay; type: functional
Procedure, shortened: (§1)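 RAW 264.7 cells, 2 × 10⁵ per well in DMEM with 5% FCS and penicillin/streptomycin, adhered overnight. Pretreated 1 h at 37 °C with drug (0.5% DMSO vehicle; dexamethasone reference), then LPS (E. coli 0111:B4) 1 μg/mL for 24 h. TNF-α in the collected medium, stored at −70 °C, quantified by EIA kit.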

N9 [2] = assay: Antiinflammatory activity in LPS/IFN-gamma-stimulated mouse N9 cells assessed as inhibition of TNFalpha formation at 30 uM pretreated 1 hr before LPS/IFNgamma challenge measured after 24 hrs by enzyme immunoassay
[3] = Cytotoxicity against mouse 212 cells after 6 days by MTT assay; type: functional; conditions: 144 h, read-out: ED50 (the source's name)
Procedure, shortened: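 Ha-ras-transformed NIH/3T3 line (212), kept in MEM alpha with 10% calf serum and antibiotics. Assay medium had 10 mM HEPES pH 7.3. (1–3) × 10³ cells seeded, attached 6 h, then exposed to a range of drug concentrations for 6 days at 37 °C. MTT 4 h, DMSO solubilisation, A550.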

RAW264.7 [4] = assay: Antiinflammatory activity in LPS-stimulated mouse RAW264.7 cells assessed as inhibition of TNFalpha formation at 10 uM pretreated 1 hr before LPS challenge measured after 24 hrs by enzyme immunoassay; type: functional; procedure, shortened: as §1
N9 [5] = assay: Antiinflammatory activity in LPS/IFN-gamma-stimulated mouse N9 cells assessed as inhibition of TNFalpha formation at 10 uM pretreated 1 hr before LPS/IFNgamma challenge measured after 24 hrs by enzyme immunoassay
T-24 = assay: Cytotoxicity against human T24 cells after 6 days by MTT assay; type: functional; conditions: T-24, 144 h, read-out: ED50 (the source's name)
Procedure, shortened: (§2)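 Cells grown in DMEM with 10% FBS, 2 mM glutamine and penicillin/streptomycin. (1–3) × 10³ cells seeded per well, attached 6 h, then given fresh medium with 10 mM HEPES pH 7.3 and a range of drug concentrations at 37 °C, CO₂, for 6 days. MTT (1 mg/mL in PBS) added for 4 h, formazan dissolved in DMSO, absorbance read at 550 nm.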

Ca-Ski = assay: Cytotoxicity against human CaSki cells after 6 days by MTT assay; type: functional; conditions: 144 h, read-out: ED50 (the source's name); procedure, shortened: as §2
SiHa = assay: Cytotoxicity against human SiHa cells after 6 days by MTT assay; type: functional; conditions: 144 h, read-out: ED50 (the source's name); procedure, shortened: as §2
HT-3 = assay: Cytotoxicity against human HT3 cells after 6 days by MTT assay; type: functional; conditions: HT-3, 144 h, read-out: ED50 (the source's name); procedure, shortened: as §2
[6] = Cytotoxicity against human PLC/PRF/5 cells after 6 days by MTT assay; type: functional; conditions: PLC-PRF-5, 144 h, read-out: ED50 (the source's name); procedure, shortened: as §2

Row | Compound | inhibition at 30 µM (RAW264.7 [1]) [%] | inhibition at 30 µM (N9 [2]) [%] | EC50 [3] [µg/mL] | inhibition at 10 µM (RAW264.7 [4]) [%] | inhibition at 10 µM (N9 [5]) [%] | further results
1 | CC(=O)c1ccc(O)c(O)c1 | -29.2 | -21.5 | – | – | – | –
2 | CO[C@@H]1[C@@H](O)[C@H](O[C@H]2CC[C@@]3(C)C(=CC[C@@H]4C(=O)O[C@@H]5CO[C@]6(C)OC=C(CC[C@@H]43)[C@H]56)C2)O[C@H](C)[C@H]1O[C@H]1C[C@H](OC)[C@@H](O[C@H]2C[C@H](OC)[C@H](O)[C@@H](C)O2)[C@H](C)O1 | 33.7 | 30.9 | 0.96 (≈ 1.19 µM) | – | – | –
3 | CO[C@@H]1[C@@H](O)[C@H](O[C@H]2CC[C@@]3(C)C(=CC[C@@H]4C(=O)O[C@@H]5CO[C@]6(C)OC=C(CC[C@@H]43)[C@H]56)C2)O[C@H](C)[C@H]1O | – | – | – | 29.5 | 3.2 | –
4 | COc1cc(C(C)=O)ccc1O [APOCYNIN] | -19.8 | -22.6 | – | – | – | –
5 | CO[C@@H]1[C@@H](O)[C@H](O[C@H]2CC[C@@]3(C)C(=CC[C@@H]4C(=O)O[C@@H]5CO[C@]6(C)OC(=O)/C(=C/C[C@@H]43)[C@H]56)C2)O[C@H](C)[C@H]1O[C@H]1C[C@H](OC)[C@@H](O[C@H]2C[C@H](OC)[C@H](O)[C@@H](C)O2)[C@H](C)O1 [ATRATOGLAUCOSIDE B] | – | – | > 4 | – | – | EC50 (T-24): > 4 µg/mL; EC50 (Ca-Ski): > 4 µg/mL; EC50 (SiHa): > 4 µg/mL; EC50 (HT-3): > 4 µg/mL; EC50 [6]: > 4 µg/mL
6 | C[C@@H]1C[C@H]2[C@@H]3CCC4=CC(=O)C=C[C@]4(C)[C@@]3(F)[C@@H](O)C[C@]2(C)[C@@]1(O)C(=O)CO [DEXAMETHASONE] | – | – | – | 49.9 | 82 | –
